Assay outcomes deposited in PubChem BioAssay by The Scripps Research Institute Molecular Screening Center.
NPY-Y2 PAM-ag = potentiators or agonists of human neuropeptide Y receptor Y2. P49146. cells expressing NPY-Y2, potentiator/agonist read-out. activation, % at 3.6 µM. hit rate 0.45% among 220,000; in the data active = activation above about 27%;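 note: cells stimulated with NPY near EC25 plus isoproterenol at EC100; 0% = vehicle plus submaximal agonist and 100% = vehicle plus saturating agonist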
Target sequence (P49146 whole entry, looked up): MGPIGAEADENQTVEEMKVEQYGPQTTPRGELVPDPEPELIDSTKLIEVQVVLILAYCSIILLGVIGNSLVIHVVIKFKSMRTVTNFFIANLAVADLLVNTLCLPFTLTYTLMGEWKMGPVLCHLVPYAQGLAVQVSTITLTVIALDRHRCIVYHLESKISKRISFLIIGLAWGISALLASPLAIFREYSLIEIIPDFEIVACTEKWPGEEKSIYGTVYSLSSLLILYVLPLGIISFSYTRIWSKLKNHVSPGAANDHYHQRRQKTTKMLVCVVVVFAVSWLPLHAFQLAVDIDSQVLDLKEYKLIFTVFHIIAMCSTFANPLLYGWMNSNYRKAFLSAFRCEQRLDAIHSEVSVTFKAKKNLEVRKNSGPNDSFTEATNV
NPY-Y1 antag = antagonists of human neuropeptide Y receptor Y1 | hit rate 1% among 200,000 | inhibition, % at 3.6 µM | HEK293-CNG Y1 cells, membrane potential fluorescence; NPY at EC95, then isoproterenol | P25929 | AID 1040;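 active = inhibition above the campaign mean inhibition of all tested compounds plus 3 SD, cut at about 20% in these data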;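 note: 0% = DMSO wells given NPY plus isoproterenol and 100% = isoproterenol alone without NPY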
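Test system – HEK293 Y1/CNG channel cell line · Also added – NPY agonist 25 nM, then isoproterenol 1 µM plus Ro 20-1724 25 µM · Compound dosing – one concentration, 3.6 µM, in 0.4% DMSO · Schedule – compound incubation 1 h at room temperature, readout 45 min post-stimulation · Technique – fluorescence, membrane potential probe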
NPY-Y2 antag = antagonists of human neuropeptide Y receptor Y2; inhibition, % at 2.7 µM; NPY-Y2 expressing cells, antagonist mode; P49146; hit rate 0.99% among 140,000;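 note: 0% = vehicle with agonist challenge and 100% = reference antagonist with challenge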
NPY1 pot ag = human NPY-Y1 potentiation or agonism, primary screen; NPY-Y1 expressing cells, potentiator/agonist activation; activation, % at 3.6 µM; hit rate 0.37% among 220,000; in the data active = activation above about 33%, passing the limit was not always enough;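 note: cells stimulated with NPY at EC10 then isoproterenol at EC100; 0% = low agonist plus stimulus and 100% = saturating agonist plus stimulus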
NPY-Y1 ant conf = human NPY-Y1 antagonism, confirmation. shares compounds with NPY-Y1 antag. inhibition, % at 3.6 µM. AID 1254. HEK293-CNG NPY-Y1, membrane potential fluorescence, cAMP; NPY challenge against isoproterenol-raised cAMP. hit rate 21% among 1,200; in the data active = inhibition above about 20%;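 note: 0% = vehicle with agonist plus stimulus and 100% = stimulus alone without agonist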
NPY-Y2 antag ct = antagonizes human NPY-Y2, counter-screen to NPY-Y1 antagonists; hit rate 28% among 1,200; inhibition, % at 3.6 µM; shares compounds with NPY-Y1 antag; HEK293 NPY-Y2 CNG membrane potential fluorescence, antagonism; cells given NPY, then isoproterenol;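 note: 0% = DMSO with agonist challenge and 100% = reference antagonist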
* = called active by the depositor; · = not tested or not shown. Sampled rows, rich in hits. Any-hit rate of the full collection: about 1.8%. Cut-off read from the data, not from the text of the source, unless noted: active = inhibition above about 17%; inactive = the rest.

SMILES	NPY-Y2 PAM-ag	NPY-Y1 antag	NPY-Y2 antag	NPY1 pot ag	NPY-Y1 ant conf	NPY-Y2 antag ct
C/C=C(/C)C(=O)O[C@@H]1c2c(ccc3ccc(=O)oc23)OC(C)(C)[C@@H]1OC(=O)/C(C)=C\C	-4	31*	16	-25	17	8
CCCc1ccc(C(=O)NNC(=O)c2ccc(Br)cc2)cc1	-6	1	4	2	·	·
c1ccc(OCc2nn3c(C4CCCCC4)nnc3s2)cc1	-14	27*	9	-33	6	5
CCOc1cc(-c2noc(N)c2C(=O)OC)cc(OCC)c1OCC	-7	22*	7	-30	6	4
COc1ccc(C2c3c(ncn(Cc4ccco4)c3=N)Oc3ccc4ccccc4c32)cc1 (centres undefined)	-10	18	15	-9	·	·
Cc1ccsc1/C=N/NC(=O)CC(=O)NCC(C)C	6	4	·	19	·	·
CCCCCCNC(=O)CC(NS(=O)(=O)c1ccc(OC)cc1)C(C)C (centres undefined)	8	0	2	22	·	·
Cc1nc(NC(=O)CSc2ccccc2N)sc1C	5	5	2	5	·	·
CCc1nc(N2CCN(C(=O)c3ccccc3)CC2)c2c3c(sc2n1)CCCC3	-8	22*	·	-21	9	10
c1ccc(OCCCc2nc(-c3ccncc3)no2)cc1	-7	11	3	-1	·	·
Cc1ccc(N(CC(=O)O)S(C)(=O)=O)cc1	8	0	·	6	·	·
COc1cccc(C2=NOC(C(=O)NCc3ccccc3)C2)c1 (centres undefined)	-39	45*	10	-30	17	28*
CC1(C)C2CCC1(C)C(OCC[N+](C)(C)CC(=O)OC1CCCCC1)C2 (centres undefined)	2	24*	2	-47	10	14
CCOC(=O)C(CO)(NC(C)=O)C(=O)OCC	-13	25*	11	0	9	7
COc1ccc(N(C)S(=O)(=O)c2cccc(C(=O)NCC3CCCCC3)c2)cc1	-20	26*	·	-19	21*	11
Cc1ccc(CN(C)C(=O)c2ccc3c(c2)NC(=O)CS3)o1	14	·	·	8	·	·
CNCC(C)COc1ccccc1OCc1ccccc1 (centres undefined)	-7	22*	16	-13	12	11
Nc1ccc(N=Nc2ccccc2)c(N)n1	18	2	-1	5	·	·
CC(C)(C)c1ccc(C(=O)NNc2cc(Cl)cc(Cl)c2)cc1	0	·	·	12	·	·
CC(C)(C)c1ccc(Cn2c(=N)n(CC(O)c3ccco3)c3ccccc32)cc1 (centres undefined)	-20	47*	·	-8	22*	31*
COc1ccc(C2N(c3ccc(Cl)cc3)N=C(C(C)=O)N(C)N2C(C)=O)cc1 (centres undefined)	11	29*	·	16	20*	9
COc1cccc(NC(=O)c2ccc(NCCCN3CCC(C)CC3)c([N+](=O)[O-])c2)c1	14	0	·	18	·	·
Fc1ccc(C(c2nnnn2Cc2ccco2)N2CCN(C3CCCCC3)CC2)cc1 (centres undefined)	-4	29*	13	-24	13	10
Cn1c(=O)c2c(-c3ccncc3)c3c(nc2n(C)c1=O)-c1ccccc1C3=O	13	-1	1	-8	·	·
Cc1cc(C(=O)N2CCc3c([nH]c4ccccc34)C2c2cccc(Cl)c2)nn1C (centres undefined)	-19	36*	·	-18	20	61*
SMILES	NPY-Y2 PAM-ag	NPY-Y1 antag	NPY-Y2 antag	NPY1 pot ag	NPY-Y1 ant conf	NPY-Y2 antag ct
CC1=CC(C)(C)n2c(O)c(N=N)c3cc(C)cc1c32	-5	23*	11	-59	14	22*
COc1cccc(C2=NOC(C(=O)NCc3ccc(F)cc3)C2)c1 (centres undefined)	-47	23*	13	-55	15	24*
Fc1ccccc1CSc1nnc(-c2ccccc2)o1	4	29*	6	-13	4	8
O=C(NC(NC(=S)Nc1cccc(C(=O)O)c1)C(Cl)(Cl)Cl)OCc1ccccc1 (centres undefined)	-3	-3	2	-13	·	·
S=c1nc[nH]c2c1[nH]c1ccc(Cl)cc12	-11	·	·	8	·	·
CC1CCCC(C)N1C(=O)c1cc2ncc(CCCl)cn2n1 (centres undefined)	-9	3	3	-5	·	·
COc1ccccc1CN1C[C@@H]2C[C@@H](C3=Cc4cc(Cl)ccc4OC3)N3CCC[C@@]23C1=O	-19	24*	·	-18	19	13
CCCCCCCCn1c2c(c(=N)c3ccccc31)CCC2	-66	99*	·	-95	77*	74*
COc1cccc(NC(=S)N2CCC(N(C)CC3CCCO3)CC2)c1 (centres undefined)	14	-3	3	-1	·	·
Cc1ccc(/C=N/NC(=O)c2ccccc2OCc2ccc(F)cc2)o1	-75	22*	15	-107	15	15
C[C@@H]1CN(C(=O)c2nc3ccc(Cl)cn3c2CNCC[C@@H]2C[C@@H]3C=C[C@H]2C3)C[C@H](C)O1	-16	24*	·	1	17	15
COc1ccc(CC(=O)N/N=C(\C)CC(=O)NCc2ccco2)cc1OC	-12	·	·	12	·	·
O=c1c(Cl)c(NCc2ccccc2Cl)cnn1C12CC3CC(CC(C3)C1)C2	7	3	6	-18	·	·
COc1cccc(C2c3c(oc4ccccc4c3=O)C(=O)N2CCCN(C)C)c1OC (centres undefined)	-7	1	-2	10	·	·
CC(C)OCCCNC(=O)c1c(N)n(/N=C/c2cccs2)c2nc3ccccc3nc12	10	25*	9	14	17	16
O=C1N(Cc2cccc(Cl)c2)C[C@@H]2C[C@@H](c3cccn3-c3nccs3)N3CCC[C@@]123	-25	26*	·	-27	4	6
CC1=Nn2c(nnc2-c2ccc(F)cc2)SC1	-7	-4	3	-12	·	·
COc1ccc(Cl)cc1NC(=O)CNc1ccccc1CN(C)C1CCCCC1	-8	29*	·	-17	26*	20*
Cc1nc(-n2ncc(C#N)c2N)c2c3c(sc2n1)CCC3	-2	14	1	-5	·	·
Cc1ccc(S(=O)(=O)N(CC(=O)NCCC2=CCCCC2)Cc2ccccc2)cc1	-12	21*	10	-10	-1	4
CCN(CC)S(=O)(=O)c1ccc(-c2nnc(SCc3nnc(-c4ccc(C)cc4)o3)o2)cc1	18	-3	4	11	·	·
Cc1ccc(C(C(=O)Nc2ccc3c(c2)OCO3)N(C)C(=O)Cc2c[nH]c3ccccc23)cc1 (centres undefined)	4	35*	1	12	-1	-5
OCCNCc1cc(Br)ccc1OCc1ccc(F)cc1	-13	6	·	-33	·	·
CC(=O)c1c(OC(=O)c2ccc(C)cc2)c2ccccc2n1C	-27	34*	15	-30	13	13
COc1ccc(-n2cc(C#N)c(=O)n(Cc3ccc(F)cc3)c2=O)cc1	4	-4	·	8	·	·
COc1cc2c(cc1NC(=O)c1ccc(C(C)(C)C)cc1)CCCC2	-37	32*	10	-73	20	45*
